From PubChem BioAssay
HCT116 bCat-KO – beta-catenin-lacking colon tumor cell growth suppression; HCT116 beta-catenin knockout viability, CellTiter-Glo, 60 h; hits give low values; viability, % at 10 µM; actives 1.5% (n = 140,000); AID 818;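 active = viability at or under a set limit, the compound median less 4 SD, cut at about 6% in these data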
H69AR growth 86K – blocks growth of human H69AR lung tumor cells; H69AR lung tumor viability, ATP luminescence, 72 h; hits give low values; AID 598; actives 6% (n = 85,000); viability, % at 10 µM;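 active = viability at or below 40%; inactive = viability above 40%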;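 note: multidrug resistant small cell line overexpressing MRP-1 efflux transporter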
PTEN del growth – suppresses growth of cells with PTEN deletion; HCT116 PTEN-null viability, CellTiter-Glo, 60 h; hits give low values; viability, % at 10 µM; actives 1.2% (n = 140,000);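 active = viability at or below a set limit, 4 SD under the median of all tested compounds, cut at about 3.7% in these data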;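 note: PTEN knockout HCT116 line with beta catenin targeted HCT116 as companion control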
Lung fibro prol – blocks proliferation of human lung fibroblasts. viability, % at 10 µM. actives 1.1% (n = 85,000). AID 719. LL 47 human lung fibroblast viability, ATP luminescence; hits give low values;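 active = viability at or below 50% in the single dose screen; inactive = viability above 50%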;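 note: compound exposure lasted 72 h before the ATP readout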
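test system = LL 47 human lung fibroblasts | amount = 1,150 fibroblasts seeded per well | medium = 15% FBS in IMEM | times = overnight cell rest, 72 h compound treatment at 37 °C | measured by = CellTiter-Glo luminescence measuring cellular ATP | read-out = viability percentage against median untreated-cell control | benchmarks = cell-only wells, no compound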
HUVEC inhibit – blocks proliferation of human endothelial cells | actives 1.1% (n = 86,000) | HUVEC proliferation, CellTiter-Glo luminescence, 72 h; hits give low values | viability, % at 10 µM (by protocol);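 active = viability at or below 30%; inactive = viability above 30%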
Hits are given with their value; – = inactive; · = no result given. Shown is part of a subset that was picked to be rich in hits.

SMILES	HCT116 bCat-KO	H69AR growth 86K	PTEN del growth	Lung fibro prol	HUVEC inhibit
Cc1ccc(N=Nc2c(N)[nH]n3c(=O)cc(-c4ccccc4)nc23)cc1	–	·	–	·	·
Cc1sc2nc(C3CC3)nc(NCCNS(C)(=O)=O)c2c1C	–	–	–	–	–
O=C1CCN(N=Nc2cccc(Cl)c2)N1	–	31	–	–	–
OC(CN1c2ccccc2Sc2ccccc21)Cn1nnc2ccccc21 (centres undefined)	–	25	2.5	–	–
Sc1oc(-c2ccccc2)cc1C=Nc1ccccc1	–	26	–	–	–
CCOc1ccc(CN2CCN(c3cc(C)nc4c5c(C)cc(C)nc5nn34)CC2)cc1	–	32	–	–	–
CC(C)(C)c1ccc(Cn2nnc3c(=O)[nH]c(C4CCN(C(=O)Cc5cccs5)CC4)nc32)cc1	–	–	–	–	–
O=C(Nc1ccc2cn[nH]c2c1)c1ccccc1F	–	·	–	·	·
CCN(Cc1ccccc1)c1ccc(/C=N/N=C(N)N)cc1	1.4	·	1.7	·	·
Cc1ccc(-c2nc3ccccc3s2)cc1NC(=S)NC(=O)c1cccc2ccccc12	1.3	·	1.7	·	·
Cc1cc(C)c(NC(=O)COc2ccccc2C(=O)Nc2ccc3c(c2)oc2ccccc23)c(C)c1	–	26	–	47	–
CC1CCN(c2c(NCC3CCC(C(=O)NCc4ccccc4Cl)CC3)c(=O)c2=O)CC1 (centres undefined)	–	·	–	·	·
COc1cccc(NC(=O)CCc2nc(-c3ccccc3F)no2)c1	–	–	–	–	–
COc1ccccc1NC(=O)c1ccc(NC(=O)CSc2ncn[nH]2)cc1	–	·	–	·	·
S=C(Nc1ccccc1)Nc1nc2ccccc2n1CCOc1ccccc1	1.6	·	1.2	·	·
CN1CCN(c2ccccc2NC(=O)COc2ccccc2)CC1	–	–	–	–	–
COc1ccccc1N1C(=O)N(C(C)=O)C2C1Nc1ccccc1N2C (centres undefined)	–	31	–	–	26
CSc1nccc(-c2nn(-c3ccc(C)cc3)ccc2=O)n1	–	24.0	–	–	–
COc1cc2c(cc1OC)C(c1ccc(-c3ccc(Cl)cc3Cl)o1)=NCC2	–	·	–	·	·
O=C(Nc1nc2ccc(Cl)cc2s1)[C@@H]1CCCN1C(=O)c1cccs1	–	·	–	·	·
O=C(CN1CCC(NC(=O)Cc2ccccc2)CC1)Nc1ccccc1Br	–	·	–	·	·
C/C(=N/NC(=O)CCCOc1ccc(Cl)cc1Cl)c1ccc(C)o1	–	·	–	·	·
COc1ccc(-c2cc(-c3c(O)c(OC)c4occc4c3OC)[nH]n2)cc1OC	–	26	–	–	–
COc1ccc(-c2nc3cnccn3c2Nc2ccc3c(c2)OCO3)cc1	–	24	–	–	–
COc1ccc(-c2nsc3c(N4CCCC4)ncnc23)cc1	–	–	–	–	–
SMILES	HCT116 bCat-KO	H69AR growth 86K	PTEN del growth	Lung fibro prol	HUVEC inhibit
Cc1ccc(-c2cc(C(=O)Nc3cccnc3)c3ccccc3n2)o1	–	–	–	–	–
COc1ccc2c(c1)CCN=C2Cc1ccc(OC)c(OC)c1	–	·	–	·	·
O=C1c2ccccc2-c2onc3ccc(NCc4ccco4)c1c23	–	34.1	–	–	–
COc1ccc(OC)c(C(C)NC(=O)c2ccco2)c1 (centres undefined)	–	22	–	–	–
CCOc1cc(NC(=O)c2ccco2)c(OCC)cc1NC(=O)Cc1cccc(OC)c1	–	–	–	–	–
N#CCC(=O)N1CCn2c1nc1ccccc12	–	–	–	–	–
O=C(/C=C/c1ccc(N2CCCCC2)c([N+](=O)[O-])c1)c1ccc(S(=O)(=O)N2CCCC2)cc1	0.9	·	0.7	·	·
COc1ccc(-n2c(COc3ccc(Cl)cc3)nnc2SCc2ccc(C#N)cc2)cc1	–	31.8	–	–	–
Clc1ccc(C2CC(c3ccccc3)Nc3ncnn32)cc1 (centres undefined)	–	28.3	–	–	–
O=C(Nc1ccc2nc(-c3ccccn3)[nH]c2c1)C1CCCCC1	–	26	–	–	–
CCC1Oc2nc(SC)nnc2-c2ccccc2N1C(=O)c1ccccc1 (centres undefined)	–	24.8	–	–	–
Cc1ccc(C2CC(c3ccc(Cl)cc3)=NNC2=O)cc1 (centres undefined)	–	–	–	–	–
CCOC(=O)c1cc(-c2ccncc2)nc2c1c(C)nn2C	–	33	–	–	–
COc1ccc(-n2nc(C(=O)Nc3nc4ccc(OC)cc4s3)c3ccccc3c2=O)c(OC)c1	–	·	2.6	·	·
COc1ccc(S(=O)(=O)N2CCN(CC(=O)Nc3ccc(C)c(F)c3)CC2)cc1	–	4.9	–	–	–
COc1ccc(OC)c(NC(=O)c2cccnc2Sc2ccccc2)c1	–	·	–	·	·
CC1C/C(=C\c2cccnc2)C(=O)/C(=C/c2cccnc2)C1 (centres undefined)	2.7	·	2.1	·	·
CCOC(=O)c1sc(NC(=O)CSc2nccc(C)n2)c(C#N)c1C	–	7.2	–	–	–
CC1CC(C)CN(C(=O)Cn2c(-c3nonc3N)nc3ccccc32)C1 (centres undefined)	–	–	–	–	–
Cc1ccc(OCCN2CCN(CC(O)Cn3c4ccccc4c4ccccc43)CC2)cc1 (centres undefined)	1.2	·	1.4	·	·
Cn1c(=O)c2c(nc(NCCCN3CCOCC3)n2Cc2ccc(Cl)cc2)n(C)c1=O	·	–	·	–	–
Cc1cc(NC(=O)C2CCCC2)nc2c1c(=O)oc1ccccc12	–	37.0	–	–	–
c1ccc2c(Nc3nc(N4CCOCC4)c4ccccc4n3)cccc2c1	–	·	–	·	·
Cc1cccc(/C=C(\c2nc3ccccc3[nH]2)S(=O)(=O)c2ccccc2)c1	1.9	·	0.9	·	·
CCc1cccc(CC)c1NC(=O)COC(=O)c1cccc(S(=O)(=O)N2CCc3ccccc3C2)c1	–	·	–	·	·
SMILES	HCT116 bCat-KO	H69AR growth 86K	PTEN del growth	Lung fibro prol	HUVEC inhibit
Cc1cc(C)c2c(n1)nn1c(NCCN3CCOCC3)cc(C)nc21	–	–	–	–	–
O=C1/C(=C\c2cccnc2)Sc2ccccc21	–	·	–	·	·
COC(=O)c1ccc(C(=O)OC)c(NC(=O)CSc2cccc[n+]2[O-])c1	–	2.2	–	–	–
Cc1cc(C)c2c(=O)n(CC(=O)N3CCC(Cc4ccccc4)CC3)sc2n1	1.4	4.8	–	–	–
FC(F)Sc1ccc(NC(=S)NCC2CCCCC2)cc1	–	5.1	–	–	–
Cn1c(CCNC(=O)c2cccs2)nnc1SCC(=O)Nc1nc(-c2ccccc2)cs1	–	–	–	–	–
Cc1ccc(N=C2S/C(=C\c3cn(CC(=O)O)c4ccccc34)C(=O)N2C)cc1	–	·	–	·	·
O=C(N/N=C/c1ccc(F)cc1)c1sccc1OCc1ccc(F)cc1	–	·	–	·	·
CCCCn1c(N)nc2ccccc21	–	–	–	–	–
Cc1ccc2c(CC(=O)NCc3ccco3)coc2c1C	–	26.7	–	–	–
Cc1ccc(N(c2ncnc(N)c2[N+](=O)[O-])C2CCCCC2)cc1	–	·	–	·	·
